The target of data set [1] is T1, Protein deacetylase HDAC6 (Homo sapiens) (UniProt Q9UBN7).
T1 sequence (whole entry): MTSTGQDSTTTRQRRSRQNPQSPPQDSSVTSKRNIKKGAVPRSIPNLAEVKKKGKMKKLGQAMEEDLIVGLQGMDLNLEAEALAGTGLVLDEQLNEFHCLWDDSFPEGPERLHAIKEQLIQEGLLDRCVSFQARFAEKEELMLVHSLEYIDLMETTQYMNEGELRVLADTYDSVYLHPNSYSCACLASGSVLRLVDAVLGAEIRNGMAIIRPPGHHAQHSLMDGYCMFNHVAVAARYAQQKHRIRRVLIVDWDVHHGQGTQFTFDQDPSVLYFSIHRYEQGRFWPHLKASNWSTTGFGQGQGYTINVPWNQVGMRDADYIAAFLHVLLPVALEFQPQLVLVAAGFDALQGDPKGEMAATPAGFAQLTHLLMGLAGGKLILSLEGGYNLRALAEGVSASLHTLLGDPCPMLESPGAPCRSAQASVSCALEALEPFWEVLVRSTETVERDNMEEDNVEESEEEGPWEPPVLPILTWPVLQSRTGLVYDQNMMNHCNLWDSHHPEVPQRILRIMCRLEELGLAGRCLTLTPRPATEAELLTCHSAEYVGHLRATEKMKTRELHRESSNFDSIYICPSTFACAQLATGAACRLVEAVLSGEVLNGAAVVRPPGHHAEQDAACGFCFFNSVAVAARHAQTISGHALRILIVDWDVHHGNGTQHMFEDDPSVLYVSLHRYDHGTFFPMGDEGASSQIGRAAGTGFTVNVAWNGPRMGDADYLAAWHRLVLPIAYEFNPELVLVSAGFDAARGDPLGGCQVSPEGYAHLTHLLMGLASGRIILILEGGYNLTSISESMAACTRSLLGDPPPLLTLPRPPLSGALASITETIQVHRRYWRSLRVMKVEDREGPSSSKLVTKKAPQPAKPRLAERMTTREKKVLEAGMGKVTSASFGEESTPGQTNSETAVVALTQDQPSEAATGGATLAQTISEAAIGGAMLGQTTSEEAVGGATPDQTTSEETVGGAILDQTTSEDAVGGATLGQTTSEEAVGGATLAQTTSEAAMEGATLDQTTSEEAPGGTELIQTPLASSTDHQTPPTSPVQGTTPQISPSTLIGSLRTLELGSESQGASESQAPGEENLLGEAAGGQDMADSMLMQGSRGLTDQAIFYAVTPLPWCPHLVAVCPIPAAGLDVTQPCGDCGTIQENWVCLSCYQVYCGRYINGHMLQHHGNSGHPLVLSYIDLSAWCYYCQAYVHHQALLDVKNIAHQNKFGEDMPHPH
As to the kind of experiment: Inhibition of HDAC6 in human SH-SY5Y cells transfected with pCAX FLAG APP and pRK5-EGFP-Tau P301L plasmids assessed as reduction in Tau P301L mutant level in cytosol at 1 uM after 24 hrs by Western blot analysis. It is filed as cell-based. A digest of the protocol:
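Cotransfected SH-SY5Y cells (1 × 10^7) treated 24 h at 1 µM, lysed in sucrose/HEPES pH 7.2 buffer; 190,000 g supernatant = cytosol. Pellet treated with 5 µM nocodazole, re-spun; residual pellet extracted with sodium carbonate pH 11.5 and washed in 1% SDS to give aggregate fraction. Equal protein by SDS-PAGE immunoblot.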
(A western blot detects proteins with antibodies after separation by electrophoresis.)

Another data set concerns SH-SY5Y. As to the kind of experiment: Inhibition of APP levels in human SH-SY5Y cells transfected with pCAX FLAG APP and pRK5-EGFP-Tau P301L plasmids at 1 uM after 24 hrs by Western blot analysis. It is filed as functional, cell-based. In short, it runs like this: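 SH-SY5Y or Neuro-2a cells cotransfected 24 h with pCAX APP695 and pRK5-EGFP-Tau P301L, then treated 24 h at 1 µM. 20 µg lysate protein immunoblotted for APP and phospho-tau Ser396/Ser404. Mean ± STD of three independent experiments; Student's t-test.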

Data set [2] has as its target T1, Protein deacetylase HDAC6 (Homo sapiens). As to the kind of experiment: Inhibition of HDAC6 in human SH-SY5Y cells transfected with pCAX FLAG APP and pRK5-EGFP-Tau P301L plasmids assessed as suppression of phosphorylated tau P301L mutant-induced apoptosis by measuring accumulation at sub-G1 phase at 0.01 uM after 24 hrs by propidium iodide staining-based flow cytometry (reference value: 22.01%). It is filed as cell-based. Also noted: scale not given: the % may be the effect or the level left.

Data set [3] shares this target. As to the kind of experiment: Inhibition of HDAC6 in human SH-SY5Y cells transfected with pCAX FLAG APP and pRK5-EGFP-Tau P301L plasmids assessed as suppression of phosphorylated tau P301L mutant-induced apoptosis by measuring accumulation at sub-G1 phase at 0.1 uM after 24 hrs by propidium iodide staining-based flow cytometry (reference value: 22.01%). It is filed as cell-based. Set-up: scale not given: the % may be the effect or the level left.

For the next data set, the system named is Rattus norvegicus. As to the kind of experiment: In vivo inhibition of HDAC6 in Wistar rat brain hippocampal CA1 region assessed as downregulation of scopolamine-mediated increase in Tau phosphorylation at Ser396/Ser404 residues by immunohistochemical analysis. It is filed as functional, organism-based. A digest of the protocol:
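Male Wistar rats, 7 weeks old, dosed orally at 25 mg/kg in 1% carboxymethyl cellulose/0.5% Tween 80 once daily. Scopolamine 1 mg/kg i.p. 90 min before test trial (controls excluded). Morris water maze (hidden platform escape latency), elevated plus maze (started at open-arm end, time to closed arm), then CA1 phospho-tau Ser396/Ser404 immunohistochemistry.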

For data set [4], the system named is Mus musculus. As to the kind of experiment: In vivo inhibition of HDAC6 in 3xTg-AD transgenic mouse brain hippocampal CA1 region assessed as downregulation of […] expression of beta-amyloid at 50 mg/kg, po administered daily for 3 months by immunohistochemical analysis. It is filed as functional, organism-based.
Data set [5] can be described thus: Toxicity in Balb/c mouse assessed as survival rate at 100 mg/kg, ip qd administered for 6 days followed by 1 week recovery (reference value: 100%). It is filed as organism-based. Conditions: in vivo.
Data set [6] relates to Mus musculus. As to the kind of experiment: In vivo inhibition of HDAC6 in 3xTg-AD transgenic mouse brain hippocampal CA1 region assessed as downregulation of scopolamine-mediated increase in Tau phosphorylation at Ser404 residue at 50 mg/kg, po administered daily for 3 months by Western blot analysis. It is filed as functional, organism-based. A digest of the protocol:
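Female 3xTg-AD mice, fed standard diet to 6 months of age, then dosed orally at 50 or 100 mg/kg once daily for three months. Brains removed; hippocampal tissue lysates immunoblotted for acetyl-α-tubulin and phospho-tau Ser396 and Ser404. Mean ± STD; one-way ANOVA.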

Calls of active or inactive are those of the source. The rule behind the calls is not given here.

As to `COc1ccc(C(=O)c2ccc3c(ccn3Cc3ccc(C(=O)NO)cc3)c2)cc1`, the inhibition entry (in data set [1]; in the data set on SH-SY5Y; in the data set on Rattus norvegicus; in the data set on Mus musculus [4]; with Mus musculus [6]) was “Active” throughout. In addition, the Activity in data set [2] came to 15.6%; in data set [3], 13.5%. For the same molecule, the survival in data set [5] worked out at 100%.

Source of the values: ChEMBL document CHEMBL4196108, “5-Aroylindoles Act as Selective Histone Deacetylase 6 Inhibitors Ameliorating Alzheimer's Disease Phenotypes” (J Med Chem, 2018).
